Source: PubChem (several laboratories)
Insulin prom inh = TRM-6 insulin promoter activity inhibition | TRM-6 cells (human fetal islet line), insulin promoter-eGFP reporter, imaging; reporter expression induced with tamoxifen | inhibition, % at 2 µM | hit rate 0.9% among 130,000;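 active means inhibition above the mean plus 3 SD, with well images judged a real hit on visual review, cut at about 60% in these data, passing the limit was not always enough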
Insulin prom up = MIN6 insulin promoter up-regulation; MIN6 insulin promoter-GFP reporter, high-content imaging; stronger effect = higher value; z-score at 5 µM; hit rate 0.3% among 190,000; AID 1625;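 active means z-score above 3 at 5 µM with at least 500 cells counted in the well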
Yeast lifespan up = yeast lifespan extension. S. cerevisiae growth with nicotinamide, OD615; deaD strain in restrictive glucose medium. inhibition of the nicotinamide effect, % at 10 µM. hit rate 0.68% among 130,000. AID 775;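 active means inhibition above a set limit, placed 3 SD over the median of all compounds, cut at about 26% in these data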;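 further: 0% = nicotinamide-treated wells and 100% = cells grown without nicotinamide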
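Assay system: DeaD-strain S. cerevisiae. Medium: CSMM-D glucose medium, restrictive. Reagent: nicotinamide, 1.5 mM, co-present with compound. Compound: 10 µM single point, 0.25% DMSO. Schedule: culture preincubation 4 h, compound exposure 48 h, both 30 °C. Detection: absorbance at 615 nm.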
Yeast growth inh = yeast BB579 growth reduction in restrictive medium; S. cerevisiae BB579 growth, OD615, 48 h; inhibition, % at 10 µM; hit rate 0.51% among 140,000; AID 804;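 active means inhibition above a set limit, 3 SD over the mean compound inhibition, cut at about 44% in these data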
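Assay system – yeast BB579 (DeaD) · Dosing – single compound dose of 10 µM, 0.25% DMSO final · Detection – OD615 turbidity measurement · Buffer or medium – CSMM-D restrictive synthetic medium containing dextrose (glucose) · Benchmarks – positive control amphotericin B 10 µg/mL · Incubation – 48 h exposure, 30 °C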
RAM network inh = blocks the yeast RAM network. S. cerevisiae dse1pr::URA3 reporter, 5-FOA growth OD615, 2 d; analog-sensitive cbk1-as2 kinase mutant strain. hit rate 1.8% among 190,000. inhibition, % at 50 µM;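 active means inhibition above a set limit, 3 SD over mean compound inhibition, cut at about 8.4% in these data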;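 further: 0% = DMSO-only wells with no growth and 100% = 10 µM 1-NA-PP1 full growth; inhibition rescues growth on 5-FOA so higher OD means more RAM inhibition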
* marks the source's active call; other numbers are inactive results; ? = inconclusive; / = not tested or not shown. An excerpt weighted towards active compounds, which were near 3.1% of everything screened.

SMILES	Insulin prom inh	Insulin prom up	Yeast lifespan up	Yeast growth inh	RAM network inh
CCCn1nc(NC(=O)c2ccccn2)c2cc3cc(C)ccc3nc21	20	0.21	-5	-29	9.2*
C/C(CCc1oc2ccc(Cl)cc2c1-c1ccc(C)o1)=N\O	?	-0.6	/	-28	9.4*
COC(=O)CSc1nc2ccc(NC(=O)c3ccccc3C(=O)N3CCOCC3)cc2s1	/	0.56	-5	-32	9.1*
O=C(CNC(=O)c1ccccc1C(=O)O)c1ccccc1	78*	-0.07	/	2	-1
Cn1cc(S(=O)(=O)Nc2ccc3c(c2)OCCO3)cn1	/	0.04	/	/	1
COc1ccc2no[n+]([O-])c2c1	/	0.21	/	/	/
CCCCCc1c(C)nc(N2CCc3ccccc32)[nH]c1=O	22	-0.25	4	-46	9.9*
NNC(=O)c1nc(-c2cccc(-n3cccc3)c2)no1	/	0.86	/	/	/
Cc1ccc(/C=C/C(=O)C2C(=O)c3ccccc3C2=O)cc1	/	-0.06	42*	-20	3
O=C(Oc1c(Cl)cc(Cl)c2cccnc12)c1ccco1	68*	0.24	-20	2	-1
CCOC(=O)c1ccc(N=c2sc(C(=O)OC)cc(=O)n2CCCN2CCOCC2)cc1	/	-0.16	-9	-51	0
COc1cccc(NC(=O)NC2CCCc3ccccc32)c1 (configuration not stated)	/	-0.65	/	/	8.8*
CCc1nc2cc([N+](=O)[O-])c([N+](=O)[O-])cc2[nH]1	75*	0.28	5	0	3
O=c1[nH]c2cccnc2n1Cc1ccccc1	82*	1.1	26	-9	0
c1ccc(-c2cccc(-c3ccccn3)n2)nc1	/	-3.1	-29	99*	-1
CCOC(=O)CNc1ncc(C(F)(F)F)cc1Cl	-33	-0.9	/	/	1
CCN(c1ccccc1)S(=O)(=O)c1ccc(C(=O)Oc2ccc(C(C)=O)cc2)cc1	-35	1.4	7	-26	9.1*
CCCCCCCOC(=O)C[N+](C)(C)CCOC1CC2CCC1(C)C2(C)C (configuration not stated)	/	?	-12	100*	-3
COc1ccc(C)cc1NC(=O)CSc1nnc(CC(=O)Nc2ccccc2C)n1C	67*	0.21	-8	-34	-1
CC(OC(=O)c1cccnc1Cl)C(=O)Nc1ccc(S(N)(=O)=O)cc1 (configuration not stated)	23	0.47	/	/	-1
COCC(C)NC(=O)/C=C/c1ccc(OC)cc1 (configuration not stated)	/	-0.76	/	/	0
COc1ccc(CNc2nc3c(c(=O)n(Cc4ccc(Br)cc4)c(=O)n3C)n2C)cc1	6	-0.78	-15	-55	8.8*
COc1ccc(CCN2C(=O)c3[nH]nc(-c4ccccc4O)c3C2c2cccc(Cl)c2)cc1 (configuration not stated)	-20	-0.29	-10	-53	7
CCOC(=O)c1sc(NC(=O)c2cccc(S(=O)(=O)N(CC)CC)c2)cc1C	/	/	-9	-8	10*
COc1ccccc1C(=O)N1CCN(Cc2nc(CC3CC3)no2)CC1	/	0.34	/	/	2
SMILES	Insulin prom inh	Insulin prom up	Yeast lifespan up	Yeast growth inh	RAM network inh
COc1ccc(CN2C(=O)N(c3ccc(OC)cc3)C(=O)C2CC(=O)Nc2ccccc2)cc1 (configuration not stated)	/	0.53	/	/	9.5*
COc1ccc(COC(=O)C2=C(C)NC(=O)NC2c2ccc(O)c(OC)c2)cc1 (configuration not stated)	/	-1.1	-4	-8	0
NC(=O)C1CCN(C(=O)c2ccc(Oc3ccccc3)cc2)CC1	-11	-0.54	-3	-7	2
CN(C)c1ccc(C2CC(=O)OC3=C2C(=O)CC(C)(C)C3)cc1 (configuration not stated)	-17	-0.17	/	/	0
COc1ccc(CC(=O)N2CCCC(CNC(=O)c3ccccc3Cl)C2)cc1 (configuration not stated)	/	0.1	/	/	0
CCOP(=O)(C1=C(O)C(=O)C(C(C)(C)C)=CC1=O)c1ccccc1 (configuration not stated)	67*	-0.44	/	/	0
O=C(NCCNCCO)c1c(O)c2cccc3c2n(c1=O)CCC3	-14	-1.2	33*	-10	-1
Cc1ccc(Cl)c(OC(=O)Cn2cnc3c2c(=O)n(C)c(=O)n3C)c1	/	0.68	/	/	0
CCOC(=O)CSc1nc(C)c2ccccc2n1	79*	-0.09	-8	-30	2
CCC(C)/C(C)=N/NC(=O)c1ccc(COc2ccc(Cl)c(C)c2)cc1 (configuration not stated)	0	/	-8	97*	0
CC1(C)CC(=O)C2=C(C1)OC(N)=C([N+](=O)[O-])C2c1cccs1 (configuration not stated)	27	-0.02	28*	-20	0
